Tests used:
Oryctolagus cuniculus = organism: Oryctolagus cuniculus; test: The compound was tested in vitro for prokinetic activity as smooth muscle contractility in isolated rabbit duodenum; assay type: functional, Muscle tissue
[1] = Half life period after oral administration in the dog; assay type: ADME, organism-based, Canis lupus familiaris; settings: in vivo
Method in brief: (§1)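 Groups of fasted male/female beagle dogs received the lactobionate salt as a 2 mg/mL solution, at 0.5 mg/kg iv or 1 mg/kg po. Blood was sampled at set times over 12 h. Parent drug was extracted from alkalized plasma with EtOAc:hexane (1:1) and measured by reverse-phase HPLC (pH 6.9 phosphate mobile phase) with oxidative electrochemical detection. The assay was linear over 0-500 ng/mL, with LOQ ~7 ng/mL.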

[2] = Oral bioavailability in dog; assay type: ADME, organism-based, Canis lupus familiaris; settings: in vivo; method in brief: as §1
[3] = Activity relative to erythromycin A

Row | Structure (SMILES) | pED50 (Oryctolagus cuniculus) | half-life [1] [h] | bioavailability [2] [%] | Relative activity [3]
1 | CC[C@H]1OC(=O)[C@H](C)[C@@H](O[C@H]2C[C@@](C)(OC)[C@@H](O)[C@H](C)O2)[C@H](C)[C@@H](O[C@@H]2O[C@H](C)C[C@H](N(C)CC)[C@H]2O)[C@@]2(C)CC(C)=C(O2)[C@H](C)[C@@H](O)[C@]1(C)O | 8.45 | 2.4 | 1.4 | 2.6
2 | CC[C@H]1OC(=O)[C@H](C)[C@@H](O[C@H]2C[C@@](C)(OC)C[C@H](C)O2)[C@H](C)[C@@H](O[C@@H]2O[C@H](C)C[C@H](NC)[C@H]2O)[C@@]2(C)CC(C)=C(O2)[C@H](C)[C@@H](O)[C@H]1C | >12 | 2 | 23.8 | > 6.15
3 | CC[C@H]1OC(=O)[C@H](C)[C@@H](O[C@H]2C[C@@](C)(OC)C[C@H](C)O2)[C@H](C)[C@@H](O[C@@H]2O[C@H](C)C[C@H](N(C)CC)[C@H]2O)[C@@]2(C)CC(C)=C(O2)[C@H](C)[C@@H](O)[C@H]1C [ALEMCINAL] | >12 | 5.5 | 39 | > 6.15
4 | CC[C@H]1OC(=O)[C@H](C)[C@@H](O[C@H]2C[C@@](C)(OC)[C@@H](O)[C@H](C)O2)[C@H](C)[C@@H](O[C@@H]2O[C@H](C)C[C@H](N(C)C)[C@H]2O)[C@@]2(C)CC(C)=C(O2)[C@H](C)[C@@H](O)[C@]1(C)O | 8.4 |  |  | 2.55
5 | CC[C@H]1OC(=O)[C@H](C)[C@@H](O[C@H]2C[C@@](C)(OC)[C@@H](O)[C@H](C)O2)[C@H](C)[C@@H](O[C@@H]2O[C@H](C)C[C@H](N(C)C)[C@H]2O)[C@](C)(O)C[C@@H](C)C(=O)[C@H](C)[C@@H](O)[C@]1(C)O [ERYTHROMYCIN] | 5.85 |  |  | 
6 | CC[C@H]1OC(=O)[C@H](C)[C@@H](O[C@H]2C[C@@](C)(OC)[C@@H](O)[C@H](C)O2)[C@H](C)[C@@H](O[C@@H]2O[C@H](C)C[C@H](NC)[C@H]2O)[C@@]2(C)CC(C)=C(O2)[C@H](C)[C@@H](O)[C@]1(C)O | 7.1 |  |  | 1.3
7 | CC[C@H]1OC(=O)[C@H](C)[C@@H](O[C@H]2C[C@@](C)(OC)C[C@H](C)O2)[C@H](C)[C@@H](O[C@@H]2O[C@H](C)C[C@H](N(C)C)[C@H]2O)[C@@]2(C)CC(C)=C(O2)[C@H](C)[C@@H](O)[C@]1(C)O | 8.41 |  |  | 2.56
8 | CC[C@H]1OC(=O)[C@H](C)[C@@H](O[C@H]2C[C@@](C)(OC)[C@@H](O)[C@H](C)O2)[C@H](C)[C@@H](O[C@@H]2O[C@H](C)C[C@H](N(C)C)[C@H]2O)[C@@]2(C)CC(C)=C(O2)[C@H](C)[C@@H](O)[C@H]1C | 8.68 |  |  | 2.83
9 | CC[C@H]1OC(=O)[C@H](C)[C@@H](O[C@H]2C[C@@](C)(OC)C[C@H](C)O2)[C@H](C)[C@@H](O[C@@H]2O[C@H](C)C[C@H](NC)[C@H]2O)[C@@]2(C)CC(C)=C(O2)[C@H](C)[C@@H](O)[C@]1(C)O | 9.74 |  |  | 3.89
10 | CC[C@H]1OC(=O)[C@H](C)[C@@H](O[C@H]2C[C@@](C)(OC)C[C@H](C)O2)[C@H](C)[C@@H](O[C@@H]2O[C@H](C)C[C@H](N(C)C)[C@H]2O)[C@@]2(C)CC(C)=C(O2)[C@H](C)[C@@H](O)[C@H]1C | 11.26 |  |  | 5.41
11 | CC[C@H]1OC(=O)[C@H](C)[C@@H](O[C@H]2C[C@@](C)(OC)C[C@H](C)O2)[C@H](C)[C@@H](O[C@@H]2O[C@H](C)C[C@H](N(C)CC)[C@H]2O)[C@@]2(C)CC(C)=C(O2)[C@H](C)[C@@H](O)[C@]1(C)O | 11.15 | 2.6 | 2.7 | 5.3

Reference: ChEMBL document CHEMBL1128367, “Synthesis of 4"-deoxy motilides: identification of a potent and orally active prokinetic drug candidate” (J Med Chem, 1995)
